# Source: ChEMBL document CHEMBL4610011, “Bilobalide and PC12 cells: A structure activity relationship study” (Bioorg Med Chem, 2020)
# Activity calls are given as the source filed them. The rule behind the calls is not given here.
# Legend:
# [1] = system: PC-12; assay: Neuroprotective activity against amyloid beta (1 to 40 residues)-induced toxicity in rat PC12 cells at 0.26 ug/mL pretreated for 24 hrs followed by 1 uM amyloid beta (1 to 40 residues) challenge and measured after 24 hrs by WST-8 assay
# [2] = system: PC-12; assay: Induction of neurite outgrowth in rat PC12 cells at 0.26 ug/ml incubated for 24 hrs by microscopic analysis; assay type: functional, cell-based
# In short: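 PC12 cells (2,000/well, collagen I) were treated for 24 h in DMEM with 1% FBS, 1% horse serum and 10 ng/mL NGF containing substance, then cultured 24 h in the same medium without Aβ. Cells were imaged by microscopy before the viability read-out. Cells with neurites equal to, twice, or more than twice the cell length were counted.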
# [3] = system: PC-12; assay: Induction of cell proliferation in rat PC12 cells assessed as increase in cell viability at 0.26 ug/ml after 24 hrs in presence of 10 ng/ml NGF by WST-8 assay; assay type: functional, cell-based
# In short: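 PC12 cells were seeded at 2,000 cells/well on type I collagen and grown 24 h in DMEM with 10% FBS and 10% horse serum at 37 °C, 5% CO₂. They were then given 24 h in DMEM with 1% FBS, 1% horse serum and 10 ng/mL NGF plus substance, followed by 24 h without Aβ. Viability was read by 10% WST-8 for 1–2 h at A450, relative to 0.004% DMSO vehicle.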
SMILES,Activity [1],Activity [2],Activity [3]
CC(C)(C)[C@@]12C[C@@H]3OC(=O)C[C@]3(C(=O)O1)[C@@]21[C@H](OC(=O)c2ccc(Br)cc2)OC(=O)[C@@H]1OC(=O)c1ccc(Br)cc1,Active,Active,–
CC(=O)O[C@@H]1OC(=O)[C@H](OC(C)=O)[C@]12[C@@]13CC(=O)O[C@H]1C[C@]2(C(C)(C)C)OC3=O,Active,Active,Active
CC(C)(C)[C@]1(O)C[C@@H]2OC(=O)C[C@@]23C(=O)O[C@@H]2OC(=O)[C@H](O)[C@]213,Active,Active,Active
CC(C)(C)[C@]1(O)C[C@@H]2OC(O)C[C@]2(CO)[C@@]12COC[C@@H]2O (stereo partly drawn),inactive,inactive,Active
CC(C)(C)C1=C(C=O)[C@](CC(=O)OCc2ccccc2)(C(=O)OCc2ccccc2)C=C1,Active,Active,–
